Here are results for three compounds from article PMC8930943 (Clinical Drug Investigation, 2022).

Values joined by “and” are separate entries in the source; they are usually repeats but may differ in a detail not shown here. Equal entries are not always repeated. “Also recorded” adds a separate entry of the source. Where two headings read alike, the source gives them in different places.

The conditions of data set [1]: single oral 45 mg dose of [14C] radiolabeled dacomitinib; cited from earlier work.
Another data set has as its system human plasma proteins. The settings on record: independent of drug concentrations from 250 to 1000 ng/mL; cited from earlier work.
The conditions of data set [2]: cited from earlier work.
A short description of data set [3]: Assessment of safety and tolerability in Study 1 and Study 2. The format is in vivo, human. The gist of the method: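 Single 30 mg oral dose given after a >8-h fast with 180 mL (Study 1) or 240 mL (Study 2) water. Safety was assessed from AEs, laboratory abnormalities, physical examination, vital signs and 12-lead ECGs taken after 10-min supine rest. ECG times: Study 1 at screening, predose, 6, 48 and 264 h; Study 2 at screening, predose, 6 h, 144 h and follow-up. Participants stayed in-house to 144 h, with follow-up on Days 8–10 and 12.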

The nature of a further data set: Study 1. The format is in vivo, human.
A short description of a further data set: Study 2. The format is in vivo, human.
For data set [4] the following is noted: cited from earlier work. This is another data set of the same source.
Setting [5] is: Study 1 and Study 2, single oral dose of 30 mg.
Where [6] appears, read: mild hepatic impairment, single oral dacomitinib 30 mg.
The mark [7] stands for this setting: Study 2, severe hepatic impairment.
Setting [8] is: severe hepatic impairment, single oral dacomitinib 30 mg.

As to `COc1cc2ncnc(Nc3ccc(F)c(Cl)c3)c2cc1NC(=O)/C=C/CN1CCCCC1` [Dacomitinib], in data set [1], the “radioactivity recovered in feces” value is on record as 79%, the “radioactivity recovered in feces as dacomitinib” value is 20%, the “radioactivity recovered in urine” value is on record as 3% and the “radioactivity recovered in urine as dacomitinib” value was less than 1%. In the data set with human plasma proteins, the “in vitro binding to human plasma proteins” value is listed as “approximately 98%”. Also, the “correlation of concentrations with changes in corrected QT interval” value in data set [2] is “not found to correlate”. The AEs reported result in data set [3] (Study 1, normal hepatic function or mild hepatic impairment groups) was “no AEs were reported”. Also, in data set [3] (setting [5]), the “serious AEs, discontinuations, treatment-related deaths” value is given as “no serious AEs, discontinuations due to study treatment, or treatment-related deaths” and the “vital signs, laboratory values, ECG measurements” value was “No clinically significant changes”. Moreover, in data set [3] (Study 2, normal hepatic function or severe hepatic impairment groups), the AEs reported entry is given as “no AEs were reported”. Besides, in data set [3] (single oral dose of 30 mg, healthy participants and participants with mild, moderate, or severe hepatic impairment), the tolerability entry is “well tolerated”. The “adjusted GMR for Cmax,u (90% CI)” value in “Study 1” (Study 1, mild hepatic impairment vs normal hepatic function, printed as ratio) is recorded as 1.00 (90% CI 0.69–1.44). For the same compound, the “AUCinf and Cmax compared with normal hepatic function” value in the data set “Study 1” (Study 1, mild hepatic impairment, single oral dacomitinib 30 mg) is reported as “unchanged; also recorded: similar”. Also, in the data set “Study 1” (setting [6]), the “AUCinf decrease compared with normal hepatic function” value is listed as 6% and the “Cmax increase compared with normal hepatic function” value turned out to be 3%. The “Cmax decrease compared with normal hepatic function” value in “Study 1” (moderate hepatic impairment, single oral dacomitinib 30 mg) came out at 20%. For the same compound, in “Study 2” (setting [7]), the “AUCinf,u increase compared with normal hepatic function” value amounted to 32% and the “Cmax,u increase compared with normal hepatic function” value is reported as “approximately 69%”. Further, the “adjusted GMR for Cmax,u (90% CI)” value in “Study 2” (Study 2, severe hepatic impairment vs normal hepatic function, printed as ratio) was 1.69 [90% CI 1.08–2.63]. For the same compound, the “AUCinf increase compared with normal hepatic function” value in the data set “Study 2” (setting [8]) is 4% and 4.4%.
As for `O=C(/C=C/CN1CCCCC1)Nc1cc2c(Nc3ccc(F)c(Cl)c3)ncnc2cc1O` [PF-05199265, O-desmethyl dacomitinib], in the data set “Study 2” (setting [8]), the “AUCinf decrease compared with normal liver function” value came out at 19% and the “Cmax decrease compared with normal liver function” value is listed as 66%.
In the case of `C=CC(=O)Nc1cc(Nc2nccc(-c3cn(C)c4ccccc34)n2)c(OC)cc1N(C)CCN(C)C` [osimertinib], the results for the “decrease in AUC versus normal hepatic function” value in data set [4] (cancer patients with mild hepatic impairment (n = 7)) and in data set [4] (cancer patients with moderate hepatic impairment (n = 5)) were 63% and 68%, respectively.
